Data: ChEMBL document CHEMBL1122910, “Syntheses and evaluation as antifolates of MTX analogues derived from 2, omega-diaminoalkanoic acids” (J Med Chem, 1985)

How the values were obtained:
L1210 [1] = experiment: Antitumor activity L1210 cell line as cell membrane transport activity; type: functional, cell-based; details: Mus musculus
Dihydrofolate reductase = molecular target: T1, Dihydrofolate reductase (Mus musculus, UniProt P00375); experiment: In vitro inhibitory activity against Dihydrofolate reductase in L1210 cell in mice; type: cell-based
T1 sequence (P00375 whole entry): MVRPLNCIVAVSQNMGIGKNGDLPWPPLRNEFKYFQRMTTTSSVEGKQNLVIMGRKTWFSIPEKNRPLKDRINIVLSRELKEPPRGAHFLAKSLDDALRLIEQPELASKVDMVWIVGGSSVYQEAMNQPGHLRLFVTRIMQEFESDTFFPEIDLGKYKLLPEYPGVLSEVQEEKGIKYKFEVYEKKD

L1210 [2] = experiment: Inhibition of L1210 cell growth in mice.; type: functional, cell-based; details: Mus musculus
L1210 [3] = experiment: Antitumor activity against L1210 cell line as cell membrane transport activity; type: functional, Mus musculus
L1210 [4] = experiment: In vivo antitumor activity as increase in life span in mice with L1210 10E6 tumor cell implanted intraperitoneally; optimal dose is 768 mg/kg.; type: functional; details: Mus musculus, L1210, ip, route intraperitoneal
P388 = experiment: In vivo antitumor activity as increase in life span in mice with P388 10E6 tumor cell implanted intraperitoneally; type: functional, Mus musculus
Epithelial cell line = experiment: (§1) In vitro antitumor activity against epithelial cell line.; type: functional, Mus musculus
Mus musculus [5] = experiment: Antitumor activity in mice with L1210 Leukemia and percentage increase in life span was reported for 3 mice x 2 experiments at a dose of 432 mg/Kg; type: functional
How it was run: (§2)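 L1210 leukemia-bearing mice dosed on a q2d × 5 schedule. Untreated controls were 5 mice × 12 experiments. Read-outs were MST (days ± SD), % ILS versus control, and body weight at termination (g ± SD).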

Mus musculus [6] = experiment: Antitumor activity in mice with L1210 Leukemia and […] (MST) in days was reported for 3 mice x 2 experiments at a dose of 432 mg/Kg.; type: functional; how it was run: as §2
L1210 [7] = experiment: (§3) In vitro antitumor activity against L1210 cell line.; type: functional, Mus musculus
Ehrlich [8] = experiment: In vitro antitumor activity against Erlich cell line.; type: functional, Mus musculus
L1210 [9] = experiment: as §3; type: functional, cell-based; details: Mus musculus
[10] = In vitro antitumor activity against S180 cells.; type: functional, Mus musculus, CCRF S-180
Mus musculus [11] = experiment: Antitumor activity in mice with L1210 Leukemia and weight at termination of the therapy was reported for 3 mice x 2 experiments at a dose of 432 mg/Kg.; type: functional
CCRF S-180 = experiment: In vitro antitumor activity against S180 cell line.; type: functional, Mus musculus
Mus musculus [12] = experiment: Antitumor activity in mice with L1210 Leukemia and weight at termination of the therapy was reported for 3 mice x 2 experiments at a dose of 144 mg/kg.; type: functional
Mus musculus [13] = experiment: Antitumor activity in mice with L1210 Leukemia and […] (MST) in days was reported for 3 mice x 2 experiments at a dose of 144 mg/kg.; type: functional; how it was run: as §2
Mus musculus [14] = experiment: Antitumor activity in mice with L1210 Leukemia and percentage increase in life span was reported for 3 mice x 2 experiments at a dose of 144 mg/kg; type: functional; how it was run: as §2
Epithelial cell = experiment: as §1; type: functional, Mus musculus
Ehrlich [15] = experiment: In vitro antitumor activity against Erlich cell line,; type: functional, Mus musculus
Mus musculus [16] = organism: Mus musculus; experiment: Antitumor activity against L1210 cell […]; type: functional
Mus musculus [17] = experiment: Antitumor activity in mice with L1210 Leukemia and weight at termination of the therapy was reported for 5 mice x 12 experiments at a dose of 15 mg/kg.; type: functional
L1210 [18] = experiment: In vivo antitumor activity as increase in life span in mice with L1210 10E6 tumor cell implanted intraperitoneally; optimal dose is 12 mg/kg.; type: functional; details: Mus musculus, L1210, ip, route intraperitoneal
Mus musculus [19] = experiment: Antitumor activity in mice with L1210 Leukemia and percentage increase in life span was reported for 5 mice x 12 experiments at a dose of 15 mg/Kg

Row | SMILES | Efflux Ki (L1210 [1]) [min⁻¹] | Ki (Dihydrofolate reductase) [nM] | IC50 (L1210 [2]) [nM] | Influx Ki (L1210 [3]) [nM] | also measured
1 | CN(Cc1cnc2nc(N)nc(N)c2n1)c1ccc(C(=O)NC(CNC(=O)NC(CCC(=O)O)C(=O)O)C(=O)O)cc1 (stereo not given) | 0.234 | 0.00471 | 200 | 16400 | –
2 | CN(Cc1cnc2nc(N)nc(N)c2n1)c1ccc(C(=O)NC(CCCNC(=O)OC(C)(C)C)C(=O)O)cc1 (stereo not given) | – | – | 97 | – | –
3 | CN(Cc1cnc2nc(N)nc(N)c2n1)c1ccc(C(=O)NC(CNC(=O)OC(C)(C)C)C(=O)O)cc1 (stereo not given) | – | – | 440 | – | –
4 | CN(Cc1cnc2nc(N)nc(N)c2n1)c1ccc(C(=O)NC(CCCNC(=O)c2ccc(Cl)cc2)C(=O)O)cc1 (stereo not given) | 0.437 | 0.00531 | 1.71 | 4320 | ILS at 768 mg/kg (L1210 [4]): 104%
5 | CN(Cc1cnc2nc(N)nc(N)c2n1)c1ccc(C(=O)NC(CCCN)C(=O)O)cc1 (stereo not given) | – | – | 507 | – | –
6 | CN(Cc1cnc2nc(N)nc(N)c2n1)c1ccc(C(=O)NC(CCNC(=O)OC(C)(C)C)C(=O)O)cc1 (stereo not given) | – | – | 333 | – | –
7 | CCOC(=O)C(CNC(=O)N(C)N=O)NC(=O)c1ccc(N(C)Cc2cnc3nc(N)nc(N)c3n2)cc1 (stereo not given) | 0.298 | 6.35 | 3650 | 42400 | ILS (P388): 58%
8 | CN(Cc1cnc2nc(N)nc(N)c2n1)c1ccc(C(=O)NC(CCNC(N)=O)C(=O)O)cc1 (stereo not given) | – | 0.004 | 21.8 | – | Influx Ki (Epithelial cell line): >500000 nM; ILS at 432 mg/kg (Mus musculus [5]): 33%; MST (Mus musculus [6]): 9.3 days; Influx Ki (L1210 [7]): 17300 nM; Influx Ki (Ehrlich [8]): 15900 nM; Efflux Ki (L1210 [9]): 0.19 min⁻¹; Influx Ki [10]: 24600 nM; Weight (Mus musculus [11]): 21.6 g
9 | CCOC(=O)C(CNC(=O)N(CCCl)N=O)NC(=O)c1ccc(N(C)Cc2cnc3nc(N)nc(N)c3n2)cc1 (stereo not given) | 0.202 | 3.24 | 2900 | 46900 | ILS (P388): 113%
10 | CN(Cc1cnc2nc(N)nc(N)c2n1)c1ccc(C(=O)NC(CCN)C(=O)O)cc1 (stereo not given) | – | – | 1360 | – | –
11 | CN(Cc1cnc2nc(N)nc(N)c2n1)c1ccc(C(=O)NC(CNC(N)=O)C(=O)O)cc1 (stereo not given) | – | 35 | 9.4 | – | Influx Ki (Epithelial cell line): >500000 nM; ILS at 432 mg/kg (Mus musculus [5]): 129%; MST (Mus musculus [6]): 16.3 days; Influx Ki (L1210 [7]): 11600 nM; Influx Ki (CCRF S-180): 11600 nM; Influx Ki (Ehrlich [8]): 12500 nM; Efflux Ki (L1210 [9]): 0.25 min⁻¹; Weight (Mus musculus [11]): 16 g
12 | CNC(=O)NCC(NC(=O)c1ccc(N(C)Cc2cnc3nc(N)nc(N)c3n2)cc1)C(=O)O (stereo not given) | – | 14.2 | 34.3 | – | Influx Ki (Epithelial cell line): >500000 nM; Influx Ki (L1210 [7]): 16700 nM; Influx Ki (CCRF S-180): 19700 nM; Influx Ki (Ehrlich [8]): 13400 nM; Efflux Ki (L1210 [9]): 0.27 min⁻¹; Weight (Mus musculus [12]): 20 g; MST (Mus musculus [13]): 7 days; ILS at 144 mg/kg (Mus musculus [14]): 12%
13 | CN(Cc1cnc2nc(N)nc(N)c2n1)c1ccc(C(=O)NC(CNC(=O)c2ccc(Cl)cc2)C(=O)O)cc1 (stereo not given) | 0.255 | 0.00498 | 11.9 | 7430 | –
14 | CN(Cc1cnc2nc(N)nc(N)c2n1)c1ccc(C(=O)N[C@@H](CCC(=O)O)C(=O)O)cc1 [METHOTREXATE] | 0.203 | – | 3.28 | 4570 | Influx Ki (Epithelial cell): 339000 nM; Influx Ki (Ehrlich [15]): 10100 nM; Effllux (L1210 [7]): 0.23 min⁻¹; Influx Ki (L1210 [7]): 3700 nM; Influx Ki (CCRF S-180): 11400 nM; IC50 (Mus musculus [16]): 3.28 nM; Weight (Mus musculus [17]): 19.8 g; ILS at 12 mg/kg (L1210 [18]): 173%; ILS at 15 mg/kg (Mus musculus [19]): 152%
15 | CN(Cc1cnc2nc(N)nc(N)c2n1)c1ccc(C(=O)NC(CCNC(=O)c2ccc(Cl)cc2)C(=O)O)cc1 (stereo not given) | 1.21 | 0.00642 | 27.3 | 4670 | –
16 | CN(Cc1cnc2nc(N)nc(N)c2n1)c1ccc(C(=O)NC(CN)C(=O)O)cc1 (stereo not given) | – | – | 1030 | – | –
